Reference: paper PMC4512242 (Nature chemical biology, 2015)
Ends that are not written are not given here.

B2: LynD heterocyclase (cyclodehydratase), full length (enzyme, Lyngbya sp. PCC 8106)
chain: MQSTPLLQIQPHFHVEVIEPKQVYLLGEQANHALTGQLYCQILPLLNGQYTLEQIVEKLDGEVPPEYIDYVLERLAEKGYLTEAAPELSSEVAAFWSELGIAPPVAAEALRQPVTLTPVGNISEVTVAALTTALRDIGISVQTPTEAGSPTALNVVLTDDYLQPELAKINKQALESQQTWLLVKPVGSVLWLGPVFVPGKTGCWDCLAHRLRGNREVEASVLRQKQAQQQRNGQSGSVIGCLPTARATLPSTLQTGLQFAATEIAKWIVKYHVNATAPGTVFFPTLDGKIITLNHSILDLKSHILIKRSQCPTCGDPKILQHRGFEPLKLESRPKQFTSDGGHRGTTPEQTVQKYQHLISPVTGVVTELVRITDPANPLVHTYRAGHSFGSATSLRGLRNTLKHKSSGKGKTDSQSKASGLCEAVERYSGIFQGDEPRKRATLAELGDLAIHPEQCLCFSDGQYANRETLNEQATVAHDWIPQRFDASQAIEWTPVWSLTEQTHKYLPTALCYYHYPLPPEHRFARGDSNGNAAGNTLEEAILQGFMELVERDGVALWWYNRLRRPAVDLGSFNEPYFVQLQQFYRENDRDLWVLDLTADLGIPAFAGVSNRKTGSSERLILGFGAHLDPTIAILRAVTEVNQIGLELDKVPDENLKSDATDWLITEKLADHPYLLPDTTQPLKTAQDYPKRWSDDIYTDVMTCVNIAQQAGLETLVIDQTRPDIGLNVVKVTVPGMRHFWSRFGEGRLYDVPVKLGWLDEPLTEAQMNPTPMPF

Key:
LynD = assay: Heterocyclization reaction with LynD, MS; assay type: biochemical, Lyngbya sp. PCC 8106; conditions: LynD wild type; 100 μM PatE′ or variant, 5 μM enzyme, 150 mM NaCl, 10 mM HEPES pH 7.4, 1 mM TCEP, 5 mM ATP, 5 mM MgCl2, 16 h, 37 °C; ESI or MALDI MS
Procedure, shortened: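 Codon-optimized full-length LynD, with a TEV-cleaved His6-tag, is purified from E. coli BL21 (DE3) by Ni, monoQ and size-exclusion steps. PatE′ (C-terminal His6) comes from inclusion bodies, purified in 8 M urea, then DTT-treated and gel-filtered. 100 μM substrate is reacted with 5 μM enzyme and 5 mM ATP/MgCl2 in HEPES pH 7.4 for 16 h at 37 °C. Heterocycle number is read by ESI or MALDI MS.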

LynD Fusion = assay: Heterocyclization reaction with LynD fusion, MS; assay type: biochemical, Lyngbya sp. PCC 8106
Procedure, shortened: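 Enzyme is LynD carrying PatE leader residues 21-38 plus an 11-residue linker at its N-terminus, expressed in E. coli BL21 (DE3) with the His6-tag removed by TEV. Product is read by ESI/MALDI MS or LC-MS […].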

TruD = assay: Heterocyclization reaction with TruD, LCMS; assay type: biochemical; conditions: ITACITFCAYDG core peptide, no leader, 16 h
SEC = biological target: the molecule itself; assay: SEC
LynD Y67D = biological target: T1, LynD Y67D (Lyngbya sp. PCC 8106, Y67D); assay: ITC
T1 chain: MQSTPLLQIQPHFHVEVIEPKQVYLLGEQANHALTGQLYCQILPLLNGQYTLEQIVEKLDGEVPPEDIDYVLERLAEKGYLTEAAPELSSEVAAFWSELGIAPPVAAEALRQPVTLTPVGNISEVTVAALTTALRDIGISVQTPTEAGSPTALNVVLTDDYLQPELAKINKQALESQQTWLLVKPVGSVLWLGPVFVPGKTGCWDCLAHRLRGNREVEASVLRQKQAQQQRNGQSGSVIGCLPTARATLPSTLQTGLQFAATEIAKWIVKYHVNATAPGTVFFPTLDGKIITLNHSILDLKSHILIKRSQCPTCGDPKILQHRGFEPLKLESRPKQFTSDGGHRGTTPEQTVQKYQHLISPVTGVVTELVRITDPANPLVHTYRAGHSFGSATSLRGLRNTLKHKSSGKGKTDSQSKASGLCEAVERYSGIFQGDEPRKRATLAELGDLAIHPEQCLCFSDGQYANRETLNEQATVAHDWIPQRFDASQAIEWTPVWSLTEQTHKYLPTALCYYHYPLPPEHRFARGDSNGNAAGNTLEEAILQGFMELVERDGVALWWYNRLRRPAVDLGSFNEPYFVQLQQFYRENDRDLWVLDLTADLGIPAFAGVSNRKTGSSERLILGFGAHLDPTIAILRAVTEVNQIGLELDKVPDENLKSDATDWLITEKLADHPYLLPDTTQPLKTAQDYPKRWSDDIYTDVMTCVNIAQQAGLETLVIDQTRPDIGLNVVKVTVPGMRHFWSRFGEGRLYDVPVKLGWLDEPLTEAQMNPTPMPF

LynD R399E = biological target: T2, LynD R399E (Lyngbya sp. PCC 8106, R399E); assay: ITC
T2 chain: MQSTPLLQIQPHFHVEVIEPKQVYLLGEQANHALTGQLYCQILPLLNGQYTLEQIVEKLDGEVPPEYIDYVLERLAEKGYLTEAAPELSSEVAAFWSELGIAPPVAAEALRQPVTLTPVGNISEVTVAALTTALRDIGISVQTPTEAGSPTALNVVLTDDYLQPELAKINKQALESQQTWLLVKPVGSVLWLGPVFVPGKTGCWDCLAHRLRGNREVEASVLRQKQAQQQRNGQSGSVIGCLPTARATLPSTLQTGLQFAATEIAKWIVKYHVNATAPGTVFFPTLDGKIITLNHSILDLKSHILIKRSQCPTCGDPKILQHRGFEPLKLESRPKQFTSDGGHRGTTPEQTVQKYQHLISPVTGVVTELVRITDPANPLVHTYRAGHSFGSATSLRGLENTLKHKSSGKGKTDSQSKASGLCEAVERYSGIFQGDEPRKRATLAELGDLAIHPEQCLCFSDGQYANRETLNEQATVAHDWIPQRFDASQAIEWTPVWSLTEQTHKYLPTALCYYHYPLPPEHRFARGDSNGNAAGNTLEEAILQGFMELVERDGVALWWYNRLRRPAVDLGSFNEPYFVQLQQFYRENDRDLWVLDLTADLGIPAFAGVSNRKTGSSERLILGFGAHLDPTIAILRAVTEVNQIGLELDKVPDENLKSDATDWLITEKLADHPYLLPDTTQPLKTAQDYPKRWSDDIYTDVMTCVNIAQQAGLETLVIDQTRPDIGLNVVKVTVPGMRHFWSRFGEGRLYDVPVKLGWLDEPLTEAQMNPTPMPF

[1] = biological target: B2; assay: ITC
[2] = biological target: B2; assay: crystal structure

Molecule: PatE′ E32R (MDKKNILPQQGQPVIRLTAGQLSSQLAELSERALGDAGLEASKITACITFCAYDGELE; not fully specified (C-terminus); cysteine pairing not given here)
- No. of heterocycles (LynD): 2

Molecule: MDKKNILPQQGQPVIRLTAGQLSSQLAELSEEALGDAGLEASKITACITFCAYDGELEHHH HHH [PatE′]
- No. of heterocycles (LynD Fusion; LynD Fusion, 100 μM PatE′, 5 μM enzyme, pH 7.4, 5 mM ATP, 5 mM MgCl2, 16 h, 37 °C, ESI or MALDI MS): 2
- No. of heterocycles (LynD): 2

Molecule: PatE′ L26R (MDKKNILPQQGQPVIRLTAGQLSSQRAELSEEALGDAGLEASKITACITFCAYDGELE; not fully specified (C-terminus); cysteine pairing not given here)
- No. of heterocycles (LynD): 2

Molecule: ITACITFCAYDG
- heterocycles formed in leaderless test peptide (LynD Fusion; LynDfusion, ITACITFCAYDG core peptide, no leader, 2 h, LCMS): predominantly 2 heterocycles after just 2 h
- heterocycles formed in leaderless test peptide (TruD): only 1 heterocycle is formed

B1: LynD fusion protein (PatE leader residues 21-38 and an eleven residue linker on the N-terminus of LynD) (enzyme)
chain: QLSSQLAELSEEALGDAGAGAGAGAGAGAMQSTPLLQIQPHFHVEVIEPKQVYLLGEQANHALTGQLYCQILPLLNGQYTLEQIVEKLDGEVPPEYIDYVLERLAEKGYLTEAAPELSSEVAAFWSELGIAPPVAAEALRQPVTLTPVGNISEVTVAALTTALRDIGISVQTPTEAGSPTALNVVLTDDYLQPELAKINKQALESQQTWLLVKPVGSVLWLGPVFVPGKTGCWDCLAHRLRGNREVEASVLRQKQAQQQRNGQSGSVIGCLPTARATLPSTLQTGLQFAATEIAKWIVKYHVNATAPGTVFFPTLDGKIITLNHSILDLKSHILIKRSQCPTCGDPKILQHRGFEPLKLESRPKQFTSDGGHRGTTPEQTVQKYQHLISPVTGVVTELVRITDPANPLVHTYRAGHSFGSATSLRGLRNTLKHKSSGKGKTDSQSKASGLCEAVERYSGIFQGDEPRKRATLAELGDLAIHPEQCLCFSDGQYANRETLNEQATVAHDWIPQRFDASQAIEWTPVWSLTEQTHKYLPTALCYYHYPLPPEHRFARGDSNGNAAGNTLEEAILQGFMELVERDGVALWWYNRLRRPAVDLGSFNEPYFVQLQQFYRENDRDLWVLDLTADLGIPAFAGVSNRKTGSSERLILGFGAHLDPTIAILRAVTEVNQIGLELDKVPDENLKSDATDWLITEKLADHPYLLPDTTQPLKTAQDYPKRWSDDIYTDVMTCVNIAQQAGLETLVIDQTRPDIGLNVVKVTVPGMRHFWSRFGEGRLYDVPVKLGWLDEPLTEAQMNPTPMPF
- stoichiometry N (SEC): 2

Molecule: B2
- stoichiometry N (SEC): 2

B3: PatE′ (modified PatE precursor peptide with full leader and a single core peptide ITACITFC) (peptide)
chain: MDKKNILPQQGQPVIRLTAGQLSSQLAELSEEALGDAGLEASKITACITFCAYDGELE
- Kd (LynD Y67D): 12.9 µM
- Kd (LynD R399E): 10.7 µM
- Kd [1]: 1.49 µM

B4: PatE′ C51A (peptide)
chain: MDKKNILPQQGQPVIRLTAGQLSSQLAELSEEALGDAGLEASKITACITFAAYDGELE
- binding result [2]: binds

B5: PatE′ E32R (peptide)
chain: MDKKNILPQQGQPVIRLTAGQLSSQLAELSERALGDAGLEASKITACITFCAYDGELE
- Kd (LynD R399E): 8.55 µM
- Kd [1]: 18.4 µM

B6: PatE′ L26R (peptide)
chain: MDKKNILPQQGQPVIRLTAGQLSSQRAELSEEALGDAGLEASKITACITFCAYDGELE
- Kd (LynD Y67D): 15.2 µM
